Assay results from ChEMBL document CHEMBL3244396, “Synthesis and antileukemic activity of 5-substituted 2,3-dihydro-6,7-bis(hydroxymethyl)-1H-pyrrolizine diesters” (J Med Chem, 1977).
In brackets after ≈: the same amount, converted by molar mass.

Legend:
[1] = Cytotoxicity against human 9KB cells treated as ethanol solution; format: functional; details: read-out: ED50 (the source's name)
In short: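 Compound applied as an ethanol solution; activity read out as ED50 under the general screening protocol.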

L1210 [2] = test: Antileukemic activity against mouse L1210 cells allografted in female BDF1 mouse assessed as change in body weight at 50 mg/kg, ip administered daily for 9 days as Klucel suspension starting 24 hrs after tumor inoculation; format: functional; details: route intraperitoneal
In short: (§1)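 Ascitic fluid carrying L1210 cells was inoculated ip. Compound was given ip as a Klucel (hydroxypropylcellulose) suspension in nine daily doses, starting 24 h after inoculation. Body-weight difference (treated minus control) was recorded on day 5. Survival was scored as %T/C of mean survival time.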

L1210 [3] = test: Antileukemic activity against mouse L1210 cells allografted in female BDF1 mouse assessed as change in body weight at 100 mg/kg, ip administered daily for 9 days as Klucel suspension starting 24 hrs after tumor inoculation; format: functional; details: route intraperitoneal; in short: as §1
L1210 [4] = test: Antileukemic activity against mouse L1210 cells allografted in female BDF1 mouse assessed as change in body weight at 200 mg/kg, ip administered daily for 9 days as Klucel suspension starting 24 hrs after tumor inoculation; format: functional; details: route intraperitoneal; in short: as §1
L1210 [5] = test: Antileukemic activity against mouse L1210 cells allografted in female BDF1 mouse assessed as host mean survival time at 100 mg/kg, ip administered daily for 9 days as Klucel suspension starting 24 hrs after tumor inoculation relative to control; format: functional; details: route intraperitoneal
In short: (§2)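 L1210 leukemia given as an ascitic fluid cell inoculum, ip, to mice of the strain and sex in each line. Test material was given ip for nine daily doses starting 24 h after inoculation, in a Klucel (hydroxypropylcellulose) suspension. Read-out is mean survival time as %T/C versus controls, with >125 taken as significant.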

L1210 [6] = test: Antileukemic activity against mouse L1210 cells allografted in female BDF1 mouse assessed as host mean survival time at 50 mg/kg, ip administered daily for 9 days as Klucel suspension starting 24 hrs after tumor inoculation relative to control; format: functional; details: route intraperitoneal; in short: as §2
Mus musculus [7] = test: Toxicity in female BDF1 mouse allografted with mouse L1210 cells assessed as animal survival at 200 mg/kg, ip administered daily for 9 days as Klucel suspension starting 24 hrs after tumor inoculation measured on fifth day; format: organism-based; design: dose 200 mg/kg, route intraperitoneal; details: in vivo
In short: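 L1210 leukemia passaged as ascitic fluid and inoculated ip. Test agent given ip as a Klucel (hydroxypropylcellulose) suspension, nine daily doses starting 24 h after tumor inoculation. Acute toxicity read as toxicity-day survivors per group (out of 6), recorded on day 5. Animal weight difference T − C was also recorded. Follows NCI screening protocols.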

Mus musculus [8] = test: Toxicity in female BDF1 mouse allografted with mouse L1210 cells assessed as animal survival at 100 mg/kg, ip administered daily for 9 days as Klucel suspension starting 24 hrs after tumor inoculation measured on fifth day; format: organism-based; design: dose 100 mg/kg, route intraperitoneal; details: in vivo
In short: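 Female BDF1 mice bearing ip ascitic L1210 inoculum got nine daily ip doses in a Klucel suspension, starting 24 h after tumor inoculation. Toxicity was scored as toxicity-day survivors out of the group, recorded on the fifth day. Animal weight difference (T − C) was also tabulated.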

Mus musculus [9] = test: Toxicity in female BDF1 mouse allografted with mouse P388 cells assessed as animal survival at 25 mg/kg, ip administered daily for 9 days as Klucel suspension starting 24 hrs after tumor inoculation; format: organism-based; design: dose 25 mg/kg, route intraperitoneal; details: in vivo
In short: (§3)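 P-388 leukemia ascitic fluid inoculated ip. Compound given ip as a suspension in Klucel (hydroxypropylcellulose), once daily for nine doses beginning 24 h post-inoculation. Acute toxicity assessed as toxicity-day survivors per group. Survival was followed up to 30 days, with 30-day survival counted as "cure". Follows NCI screening protocols.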

Mus musculus [10] = test: Toxicity in female BDF1 mouse allografted with mouse P388 cells assessed as animal survival at 12.5 mg/kg, ip administered daily for 9 days as Klucel suspension starting 24 hrs after tumor inoculation; format: organism-based; design: dose 12.5 mg/kg, route intraperitoneal; details: in vivo; in short: as §3
P388 [11] = test: Antitumor activity against mouse P388 cells allografted in female CDF1 mouse assessed as disease cures by measuring 30-days host survival at 3.13 mg/kg, ip administered daily for 9 days as Klucel suspension starting 24 hrs after tumor inoculation relative to control; format: functional; details: route intraperitoneal
In short: (§4)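 P388 leukemia given as an ascitic fluid cell inoculum, ip, to mice of the strain and sex in each line. Nine daily ip doses were given in a Klucel (hydroxypropylcellulose) suspension, starting 24 h after inoculation. Read-out is median survival time as %T/C, with >125 taken as significant; a "cure" means 30-day survival.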

P388 [12] = test: Antitumor activity against mouse P388 cells allografted in female BDF1 mouse assessed as disease cures by measuring 30-days host survival at 25 mg/kg, ip administered daily for 9 days as Klucel suspension starting 24 hrs after tumor inoculation relative to control; format: functional; details: route intraperitoneal; in short: as §4
P388 [13] = test: Antitumor activity against mouse P388 cells allografted in female BDF1 mouse assessed as disease cures by measuring 30-days host survival at 12.5 mg/kg, ip administered daily for 9 days as Klucel suspension starting 24 hrs after tumor inoculation relative to control; format: functional; details: route intraperitoneal; in short: as §4
Mus musculus [14] = test: Toxicity in female CDF1 mouse allografted with mouse P388 cells assessed as animal survival at 50 mg/kg, ip administered daily for 9 days as Klucel suspension starting 24 hrs after tumor inoculation; format: organism-based; design: dose 50 mg/kg, route intraperitoneal; details: in vivo; in short: as §3
Mus musculus [15] = test: Toxicity in female CDF1 mouse allografted with mouse P388 cells assessed as animal survival at 6.25 mg/kg, ip administered daily for 9 days as Klucel suspension starting 24 hrs after tumor inoculation; format: organism-based; design: dose 6.25 mg/kg, route intraperitoneal; details: in vivo; in short: as §3
Mus musculus [16] = test: Toxicity in female CDF1 mouse allografted with mouse P388 cells assessed as animal survival at 3.13 mg/kg, ip administered daily for 9 days as Klucel suspension starting 24 hrs after tumor inoculation; format: organism-based; design: dose 3.13 mg/kg, route intraperitoneal; details: in vivo; in short: as §3
P388 [17] = test: Antitumor activity against mouse P388 cells allografted in female CDF1 mouse assessed as change in body weight at 3.13 mg/kg, ip administered daily for 9 days as Klucel suspension starting 24 hrs after tumor inoculation; format: functional; details: route intraperitoneal
In short: (§5)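 Ascitic fluid carrying P388 cells was inoculated ip. Compound was given ip in nine daily doses, starting 24 h after inoculation, in Klucel (hydroxypropylcellulose) suspension or in saline with Tween-80. Body-weight difference (treated minus control) was recorded on day 5. Survival was scored as %T/C of median survival time, and 30-day survival counted as cure.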

P388 [18] = test: Antitumor activity against mouse P388 cells allografted in female CDF1 mouse assessed as change in body weight at 6.25 mg/kg, ip administered daily for 9 days as Klucel suspension starting 24 hrs after tumor inoculation; format: functional; details: route intraperitoneal; in short: as §5
P388 [19] = test: Antitumor activity against mouse P388 cells allografted in female CDF1 mouse assessed as change in body weight at 50 mg/kg, ip administered daily for 9 days as Klucel suspension starting 24 hrs after tumor inoculation; format: functional; details: route intraperitoneal; in short: as §5
P388 [20] = test: Antitumor activity against mouse P388 cells allografted in female CDF1 mouse assessed as change in body weight at 100 mg/kg, ip administered daily for 9 days as Klucel suspension starting 24 hrs after tumor inoculation; format: functional; details: route intraperitoneal; in short: as §5
P388 [21] = test: Antitumor activity against mouse P388 cells allografted in female CDF1 mouse assessed as change in body weight at 200 mg/kg, ip administered daily for 9 days as Klucel suspension starting 24 hrs after tumor inoculation; format: functional; details: route intraperitoneal; in short: as §5
P388 [22] = test: Antitumor activity against mouse P388 cells allografted in female BDF1 mouse assessed as change in body weight at 25 mg/kg, ip administered daily for 9 days as Klucel suspension starting 24 hrs after tumor inoculation; format: functional; details: route intraperitoneal; in short: as §5
P388 [23] = test: Antitumor activity against mouse P388 cells allografted in female BDF1 mouse assessed as change in body weight at 12.5 mg/kg, ip administered daily for 9 days as Klucel suspension starting 24 hrs after tumor inoculation; format: functional; details: route intraperitoneal; in short: as §5
P388 [24] = test: Antitumor activity against mouse P388 cells allografted in female CDF1 mouse assessed as disease cures by measuring 30-days host survival at 50 mg/kg, ip administered daily for 9 days as Klucel suspension starting 24 hrs after tumor inoculation relative to control; format: functional; details: route intraperitoneal; in short: as §4
P388 [25] = test: Antitumor activity against mouse P388 cells allografted in female CDF1 mouse assessed as disease cures by measuring 30-days host survival at 6.25 mg/kg, ip administered daily for 9 days as Klucel suspension starting 24 hrs after tumor inoculation relative to control; format: functional; details: route intraperitoneal; in short: as §4

CNC(=O)OCc1c(COC(=O)NC)c(-c2ccc(Cl)cc2)n2c1CCC2
EC50 [1]: 2.3 µg/mL (≈ 5.87 µM) | Activity (L1210 [2]): -2.6 g | Activity (L1210 [3]): -3.8 g | Activity (L1210 [4]): -2.8 g | T/C (L1210 [5]): 107% | T/C (L1210 [6]): 112% | Activity (Mus musculus [7]): Toxic | Activity (Mus musculus [8]): Non-toxic | Activity (Mus musculus [9]): Non-toxic | Activity (Mus musculus [10]): Non-toxic | T/C (P388 [11]): 127% | T/C (P388 [12]): 135% | T/C (P388 [13]): 129% | Activity (Mus musculus [14]): Non-toxic | Activity (Mus musculus [15]): Non-toxic | Activity (Mus musculus [16]): Non-toxic | Activity (P388 [17]): -0.6 g | Activity (P388 [18]): 0.2 g | Activity (P388 [19]): -2.5 g | Activity (P388 [20]): -0.9 g | Activity (P388 [21]): 0.5 g | Activity (P388 [22]): -0.8 g | Activity (P388 [23]): -0.2 g | T/C (P388 [24]): 104% | T/C (P388 [25]): 150%
